Results published in ChEMBL document CHEMBL2311539, “3,6-Diamino-4-(2-halophenyl)-2-benzoylthieno[2,3-b]pyridine-5-carbonitriles are selective inhibitors of Plasmodium falciparum glycogen synthase kinase-3” (J Med Chem, 2013).

What was measured:
[1] = Inhibition of Plasmodium falciparum recombinant GSK-3 by radiometric protein kinase assay
Method in brief: (§1)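 His6-tagged recombinant GSK-3 expressed in E. coli (TOP10/pBAD-Thio-TOPO for P. falciparum and T. gondii, arabinose-induced; BL21(DE3)-pRARE2/pET15 for C. parvum, IPTG at 15 °C), Ni-NTA purified. Assayed with 40 μM GS-1 phosphopeptide, 15 μM γ-33P-ATP in pH 7.5 Tris buffer with MgCl2, EGTA, DTT, heparin, BSA; 30 min, 30 °C; P81 paper, phosphoric acid washes, scintillation counting. DMSO controls; dose-response IC50, triplicate points.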

[2] = Inhibition of pig GSK-3 by radiometric protein kinase assay; set-up: species or system Sus scrofa
Method in brief: (§2)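 Native affinity-purified porcine GSK-3 in the radiometric assay: 40 μM GS-1 peptide, 15 μM γ-33P-ATP, pH 7.5 Tris/MgCl2/EGTA/DTT/heparin/BSA buffer, 30 min at 30 °C, P81 filter binding and scintillation counting. IC50 from dose-response curves with triplicate points; top concentration 10 or 100 μM.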

[3] = tested on: Plasmodium falciparum; assay: Antiplasmodial activity against Plasmodium falciparum at 15 uM after 72 hrs by luciferase reporter gene assay; type: functional
Method in brief: (§3)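 NF54:LUC P. falciparum erythrocytic stages (luciferase under hrp2 promoter) at 3% parasitemia, 25% hematocrit; compounds in RPMI-1640 with 1% DMSO, triplicate wells; untreated, DMSO-only and non-luciferase NF54 blank wells. […] Bright-Glo lysis, luminescence read.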

[4] = tested on: Plasmodium falciparum; assay: Antiplasmodial activity against Plasmodium falciparum after 72 hrs by luciferase reporter gene assay; type: functional, organism-based; details: 48 h; method in brief: as §3
[5] = Inhibition of Toxoplasma gondii recombinant His6-tagged GSK-3 expressed in Escherichia coli using GS-1 peptide as substrate after 30 mins by scintillation counting analysis in presence of gamma-33P-ATP; type: cell-free; method in brief: as §1
[6] = Inhibition of Plasmodium knowlesi recombinant His6-tagged GSK-3 expressed in Escherichia coli using GS-1 peptide as substrate after 30 mins by scintillation counting analysis in presence of gamma-33P-ATP
Method in brief: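 P. knowlesi GSK3 gene in pBAD-Thio-TOPO, expressed in E. coli TOP10 (ampicillin, 37 °C, 0.02% arabinose for 4 h), Ni-NTA purified. Radiometric assay: 40 μM GS-1 peptide in buffer A pH 7.5 (MgCl2, EGTA, DTT, heparin, BSA) with 15 μM γ-33P-ATP, 30 min at 30 °C. P81 filter binding, scintillation counting. IC50 from triplicate dose-response curves.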

[7] = Inhibition of Plasmodium falciparum recombinant His6-tagged GSK-3 expressed in Escherichia coli using GS-1 peptide as substrate after 30 mins by scintillation counting analysis in presence of gamma-33P-ATP; method in brief: as §1
[8] = target: Glycogen synthase kinase-3 (Sus scrofa, UniProt B2LUN4+I6LNT8); assay: Inhibition of pig GSK-3alpha/beta; method in brief: as §2
[9] = Inhibition of Leishmania donovani GSK-3
[10] = Inhibition of Trypanosoma brucei GSK-3
[11] = Inhibition of Trypanosoma cruzi GSK-3
[12] = Inhibition of Cryptosporidium parvum recombinant His6-tagged GSK-3 expressed in Escherichia coli using GS-1 peptide as substrate after 30 mins by scintillation counting analysis in presence of gamma-33P-ATP; method in brief: as §1
[13] = target: Glycogen synthase kinase-3 beta (Homo sapiens, UniProt P49841); assay: Inhibition of human Nt-GST-tagged GSK-3beta
Chain of Glycogen synthase kinase-3 beta (P49841 whole entry, canonical isoform): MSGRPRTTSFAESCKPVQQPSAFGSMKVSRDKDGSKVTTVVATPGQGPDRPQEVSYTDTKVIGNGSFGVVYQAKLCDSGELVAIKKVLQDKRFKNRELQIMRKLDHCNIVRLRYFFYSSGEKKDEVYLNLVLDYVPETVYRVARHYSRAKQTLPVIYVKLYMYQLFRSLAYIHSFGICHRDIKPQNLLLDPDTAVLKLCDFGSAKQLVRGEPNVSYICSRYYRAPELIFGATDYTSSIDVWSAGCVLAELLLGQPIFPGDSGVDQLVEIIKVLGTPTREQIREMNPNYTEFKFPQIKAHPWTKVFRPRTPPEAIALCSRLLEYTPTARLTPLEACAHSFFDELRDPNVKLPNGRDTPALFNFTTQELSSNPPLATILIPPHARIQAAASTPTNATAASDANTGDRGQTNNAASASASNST
Method in brief: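 Recombinant human GSK-3 isoform assayed radiometrically: 40 μM GS-1 peptide in buffer A pH 7.5 with 15 μM γ-33P-ATP, 30 min at 30 °C. Read-out by P81 filter binding and scintillation. IC50 from triplicate dose-response curves; top inhibitor concentration 10, 25 or 100 μM.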

[14] = in the assay text read “48 hrs” for “72 hrs”

N#Cc1sc2nc(N)c(C#N)c(-c3ccccc3I)c2c1N
IC50 [1]: > 10 µM | IC50 [2]: > 10 µM

COc1ccccc1-c1c(C#N)c(N)nc2sc(C(=O)c3ccc(C#N)cc3)c(N)c12
IC50 [1]: > 10 µM | IC50 [2]: > 10 µM

N#Cc1sc2nc(N)c(C#N)c(-c3ccccc3Cl)c2c1N
IC50 [1]: 0.13 µM | IC50 [2]: 0.4 µM

COc1ccccc1-c1c(C#N)c(N)nc2sc(C(=O)c3cccc(Cl)c3)c(N)c12
IC50 [1]: 8.5 µM | IC50 [2]: > 10 µM

COc1cccc(C(=O)c2sc3nc(N)c(C#N)c(-c4ccccc4Cl)c3c2N)c1
IC50 [1]: 1.7 µM | IC50 [2]: > 10 µM | inhibition at 15 µM [3]: 63.5%

N#Cc1c(N)nc2sc(C(=O)c3ccccc3Cl)c(N)c2c1-c1ccccc1I
IC50 [1]: > 10 µM | IC50 [2]: > 10 µM

N#Cc1c(N)nc2sc(C(=O)c3cccc(Cl)c3)c(N)c2c1-c1ccccc1F
IC50 [1]: 10 µM | IC50 [2]: > 100 µM

N#Cc1c(N)nc2sc(C(=O)c3cccc(F)c3)c(N)c2c1-c1ccccc1Cl
IC50 [1]: > 100 µM | IC50 [2]: > 100 µM

N#Cc1sc2nc(N)c(C#N)c(-c3cccs3)c2c1N
IC50 [1]: 0.18 µM | IC50 [2]: 2.3 µM

N#Cc1c(N)nc2sc(C(=O)c3ccc(Cl)c(Cl)c3)c(N)c2c1-c1ccccc1Br
IC50 [1]: 3.8 µM | IC50 [2]: > 10 µM

N#Cc1c(N)nc2sc(C(=O)c3ccc(Cl)cc3)c(N)c2c1-c1ccccc1Br
IC50 [1]: > 100 µM | IC50 [2]: > 100 µM

COc1ccccc1-c1c(C#N)c(N)nc2sc(C(=O)c3ccc(C)cc3)c(N)c12
IC50 [1]: > 10 µM | IC50 [2]: > 10 µM

Cc1ccccc1-c1c(C#N)c(N)nc2sc(C#N)c(N)c12
IC50 [1]: 0.51 µM | IC50 [2]: 2 µM

N#Cc1c(N)nc2sc(C(=O)c3ccccc3)c(N)c2c1-c1ccccc1Br
IC50 [1]: 1.1 µM | IC50 [2]: > 10 µM

N#Cc1sc2nc(N)c(C#N)c(-c3ccccc3Br)c2c1N
IC50 [1]: 0.8 µM | IC50 [2]: 1.3 µM

CCOc1ccccc1-c1c(C#N)c(N)nc2sc(C#N)c(N)c12
IC50 [1]: > 10 µM | IC50 [2]: > 10 µM

N#Cc1c(N)nc2sc(C(=O)c3cccc(Br)c3)c(N)c2c1-c1ccccc1Cl
IC50 [1]: 0.91 µM | IC50 [2]: > 10 µM | EC50 ([4]; in the assay text read “after 48 hrs” for “after 72 hrs”): 7.5 µM | inhibition at 15 µM [3]: 100%

N#Cc1sc2nc(N)c(C#N)c(-c3c[nH]c4ccccc34)c2c1N
IC50 [1]: 1.6 µM | IC50 [2]: 3.5 µM

COc1ccc(C(=O)c2sc3nc(N)c(C#N)c(-c4ccccc4I)c3c2N)cc1
IC50 [1]: 1.7 µM | IC50 [2]: > 10 µM

N#Cc1c(N)nc2sc(C(=O)c3ccc(Cl)c(Cl)c3)c(N)c2c1-c1ccccc1I
IC50 [1]: 70 µM | IC50 [2]: > 100 µM

COc1ccccc1-c1c(C#N)c(N)nc2sc(C(=O)c3ccccc3Cl)c(N)c12
IC50 [1]: > 10 µM | IC50 [2]: > 10 µM

N#Cc1c(N)nc2sc(C(=O)c3cccc(Cl)c3)c(N)c2c1-c1ccccc1Br
IC50 [5]: > 100 µM | IC50 [6]: 1.45 µM | IC50 [7]: 0.61 µM | IC50 [1]: 0.61 µM | IC50 [2]: > 10 µM | inhibition at 15 µM [3]: 77.1% | IC50 [8]: > 100 µM | IC50 [9]: 44 µM | IC50 [10]: > 100 µM | IC50 [11]: > 100 µM | IC50 [12]: > 100 µM

N#Cc1c(N)nc2sc(C(=O)c3ccc(Cl)c(Cl)c3)c(N)c2c1-c1ccccc1Cl
IC50 [1]: 2.7 µM | IC50 [2]: > 10 µM | EC50 [4, 14]: 3.7 µM | inhibition at 15 µM [3]: 100%

COc1ccccc1-c1c(C#N)c(N)nc2sc(C(=O)c3ccc(Cl)cc3)c(N)c12
IC50 [1]: > 10 µM | IC50 [2]: > 10 µM

N#Cc1c(N)nc2sc(C(=O)c3ccc(C(F)(F)F)cc3)c(N)c2c1-c1ccccc1I
IC50 [1]: > 10 µM | IC50 [2]: > 10 µM

N#Cc1c(N)nc2sc(C(=O)c3cccc(Cl)c3)c(N)c2c1-c1ccccc1I
IC50 [5]: > 100 µM | IC50 [6]: 2.75 µM | IC50 [7]: 0.91 µM | IC50 [1]: 0.91 µM | IC50 [2]: > 10 µM | inhibition at 15 µM [3]: 65.4% | IC50 [8]: > 100 µM | IC50 [9]: 70 µM | IC50 [10]: > 100 µM | IC50 [11]: > 100 µM | IC50 [12]: > 100 µM

COc1ccccc1-c1c(C#N)c(N)nc2sc(C#N)c(N)c12
IC50 [1]: > 10 µM | IC50 [2]: > 10 µM

N#Cc1c(N)nc2sc(C(=O)c3ccc(Cl)cc3)c(N)c2c1-c1ccccc1
IC50 [1]: > 100 µM | IC50 [2]: > 100 µM

N#Cc1c(N)nc2sc(C(=O)c3ccc(Cl)cc3)c(N)c2c1-c1ccccc1I
IC50 [5]: > 100 µM | IC50 [6]: 15.5 µM | IC50 [7]: 1.61 µM | IC50 [13]: > 100 µM | IC50 [8]: > 100 µM | IC50 [9]: 80 µM | IC50 [10]: > 100 µM | IC50 [11]: > 100 µM | IC50 [12]: > 100 µM

N#Cc1cccc(C(=O)c2sc3nc(N)c(C#N)c(-c4ccccc4Cl)c3c2N)c1
IC50 [5]: > 100 µM | IC50 [6]: 6.5 µM | IC50 [7]: 0.5 µM | IC50 [1]: 0.5 µM | IC50 [2]: > 10 µM | inhibition at 15 µM [3]: 30.3% | IC50 [8]: > 100 µM | IC50 [9]: 100 µM | IC50 [10]: > 100 µM | IC50 [11]: > 100 µM | IC50 [12]: > 100 µM

COc1ccccc1-c1c(C#N)c(N)nc2sc(C(=O)c3ccccc3)c(N)c12
IC50 [5]: > 100 µM | IC50 [6]: 95 µM | IC50 [7]: 6 µM | IC50 [1]: 6 µM | IC50 [2]: > 100 µM | IC50 [13]: > 100 µM | IC50 [8]: > 100 µM | IC50 [9]: 80 µM | IC50 [10]: > 100 µM | IC50 [11]: > 100 µM | IC50 [12]: > 100 µM

Nc1c(C(=O)c2ccccc2)sc2nc3c(c(-c4ccccc4I)c12)CCCC3
IC50 [1]: > 10 µM | IC50 [2]: > 10 µM

N#Cc1c(N)nc2sc(C(=O)c3cccc(C(F)(F)F)c3)c(N)c2c1-c1ccccc1Cl
IC50 [1]: 2.2 µM | IC50 [2]: > 10 µM | EC50 [4, 14]: 5.6 µM | inhibition at 15 µM [3]: 100%

COc1ccccc1-c1c(C#N)c(N)nc2sc(C(=O)c3ccc(C(F)(F)F)cc3)c(N)c12
IC50 [1]: > 10 µM | IC50 [2]: > 10 µM

N#Cc1c(N)nc2sc(C(=O)Nc3ccc(Cl)cc3)c(N)c2c1-c1ccccc1I
IC50 [1]: > 10 µM | IC50 [2]: > 10 µM

Nc1c(C(=O)c2ccc(Cl)cc2)sc2nc3c(c(-c4ccccc4I)c12)CCCC3
IC50 [1]: > 10 µM | IC50 [2]: > 10 µM

N#Cc1c(N)nc2sc(C(=O)Nc3ccc(Cl)cc3)c(N)c2c1-c1ccccc1Br
IC50 [1]: > 10 µM | IC50 [2]: > 10 µM

CCOc1ccccc1-c1c(C#N)c(N)nc2sc(C(=O)c3ccc(Cl)cc3)c(N)c12
IC50 [1]: > 10 µM | IC50 [2]: > 10 µM

N#Cc1c(N)nc2sc(C(=O)c3cccc(Cl)c3)c(N)c2c1-c1cccs1
IC50 [1]: > 10 µM | IC50 [2]: > 10 µM

Cc1ccc(C(=O)c2sc3nc(N)c(C#N)c(-c4ccccc4I)c3c2N)cc1
IC50 [1]: 3.2 µM | IC50 [2]: > 10 µM

N#Cc1c(N)nc2sc(C(=O)Nc3ccc(Cl)cc3)c(N)c2c1-c1ccccc1Cl
IC50 [1]: > 10 µM | IC50 [2]: > 10 µM

COc1ccc(C(=O)c2sc3nc(N)c(C#N)c(-c4ccccc4OC)c3c2N)cc1
IC50 [1]: > 10 µM | IC50 [2]: > 10 µM

N#Cc1c(N)nc2sc(C(=O)c3ccccc3)c(N)c2c1-c1ccccc1I
IC50 [1]: 2.4 µM | IC50 [2]: > 10 µM
